Compounds with a hit are over-represented: about 1.7% of the library has one in this group of screens.
FN deposit inh: fibronectin deposition inhibition. AH1F fibroblasts, Alexa488-fibronectin deposition fluorescence, overnight. inhibition, % at 12.6 µM. 350,000 tested, 0.086% active;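 active = mean inhibition across replicates of 30% or more, regardless of how many single replicates reach that level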;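 also: positive control wells lacked labelled fibronectin entirely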
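Material: AH1F fibroblasts assembling fluorescent fibronectin matrix; amount: 10000 AH1F cells/well; medium: DMEM, 2% serum; reagent: Alexa488-fibronectin, 24 nM final in well; dosing: single compound dose, delivered by pin transfer; incubation: 1 h adhesion, overnight exposure; detection: fluorescence after three HBSS washes, excitation 485 nm, emission 525 nm; measure: fibronectin deposition inhibition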
PglD DTNB: PglD (C. jejuni) enzyme inhibition. purified PglD enzyme, DTNB colorimetric CoA detection. inhibition, % at 12.5 µM. 360,000 tested, 0.098% active; in the data active = inhibition above about 16%, passing the limit was not always enough
Rtt109 HAT inh: C. albicans Rtt109 histone acetyltransferase inhibition. Q5AAJ8. purified Rtt109/Vps75, ThioGlo CoA-SH fluorescence, 4 h. inhibition, % at 34.9 µM. 330,000 tested, 0.16% active. AID 540336;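 active = inhibition of at least 50% in every replicate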
Target sequence (Q5AAJ8 whole entry, looked up): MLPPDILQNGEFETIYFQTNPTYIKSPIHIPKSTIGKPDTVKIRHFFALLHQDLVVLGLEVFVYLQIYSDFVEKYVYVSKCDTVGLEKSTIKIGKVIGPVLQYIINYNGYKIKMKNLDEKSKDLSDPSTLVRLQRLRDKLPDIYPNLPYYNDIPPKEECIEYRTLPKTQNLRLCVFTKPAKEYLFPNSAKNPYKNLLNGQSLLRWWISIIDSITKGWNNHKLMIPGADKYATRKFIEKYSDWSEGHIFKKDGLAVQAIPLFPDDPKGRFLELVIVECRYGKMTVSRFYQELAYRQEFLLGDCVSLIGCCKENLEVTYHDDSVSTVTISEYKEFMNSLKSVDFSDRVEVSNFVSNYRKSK
SKKanGAS inh: blocks kanamycin growth of S. pyogenes SKKanGAS strain. AID 1662. BacTiter-Glo, 6 h. inhibition, % at 7.5 µM. 300,000 tested, 1.3% active;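 active = mean replicate score, as percent of positive control median, at least 50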;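 also: strain carries kanamycin resistance gene driven by streptokinase promoter and grows in 40 µg/ml kanamycin; loss of luminescence reflects streptokinase promoter inhibition or plain growth inhibition; 0% = median of DMSO wells and 100% = positive control at its reference dose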
PfHsp90 yeast 2: growth inhibition of yeast expressing Plasmodium Hsp90. S. cerevisiae expressing PfHsp90, BacTiter-Glo ATP, 48 h; yeast lacking PDR1 and PDR3 efflux regulators. inhibition, % at 9.4 µM. 310,000 tested, 0.32% active;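 active = every replicate shows inhibition above about 80%, whatever the replicate mean, limit read from the data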;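 also: 0% = DMSO neutral controls and 100% = 20 µM radicicol positive controls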
CSC inhib: cancer stem cell inhibition; cancer stem cell-like cells viability, luminescence; inhibition, % at 7.5 µM; 300,000 tested, 1.1% active; in the data active = inhibition above about 75%; tested in HMLE shEcad cells
Starred values were filed as active, the others as inactive; · = not tested or not shown.

SMILES	FN deposit inh	PglD DTNB	Rtt109 HAT inh	SKKanGAS inh	PfHsp90 yeast 2	CSC inhib
Cc1ccc(NC(=S)c2nc3ccccc3[nH]2)cc1	·	-2	-8	93*	-65	53
CCNC(=O)C[C@H]1CC[C@H]2[C@@H](COC[C@@H](O)CN2Cc2ccccc2F)O1	-10	0	·	·	·	·
C[C@H](CO)N1C[C@H](C)[C@@H](CN(C)C(=O)Nc2ccccc2)Oc2ccc(NC(=O)Nc3ccc(F)cc3)cc2C1=O	·	5	·	·	·	·
COc1ccc(C(=O)NNC(=S)NC(=O)c2cccnc2)cc1	0	·	7	15	1	11
COc1ccc(Cl)cc1C(Nc1cccnc1)c1ccc2cccnc2c1O (centres undefined)	-1	·	-10	69*	104*	3
COc1c(N2CCN[C@H](C)C2)c(F)cc2c(=O)c(C(=O)O)cn(C3CC3)c12	·	·	·	101*	·	-7
COc1ccc(-c2sc3cc(OC)c(OC)cc3c2C#CCO)cc1	3	-5	1	·	-12	·
O=S(=O)(c1ccccc1F)N1CC[C@@H]2[C@H]1c1cc(-c3ccccc3)ccc1N[C@@H]2CO	-2	2	·	·	·	·
O=C(Nc1nccs1)c1ccc(Br)s1	13	-1	10	1	-7	8
Cc1c(C(=O)N/N=C/c2ccc(Cl)cc2)[nH]c2ccc(Cl)cc12	·	·	5	56*	32	57
CC(C)Nc1nc(NC(C)C)nc(SCCOC(=O)Nc2ccc(Cl)cc2Cl)n1	-1	·	-2	34	21	90*
O=C(Nc1nnc(-c2ccc(F)cc2)o1)c1cccc([N+](=O)[O-])c1	1	·	4	84*	-80	62
CC(C(=O)NC1C=CS(=O)(=O)C1)N1C(=O)/C(=C/c2ccc(Cl)cc2)SC1=S (centres undefined)	11	-1	139*	-7	-79	23
O=C(Nc1ccc(Br)cc1)c1cccc(-n2cnnn2)c1	-1	-1	-3	-5	5	-8
CCOC(=O)Nc1ccc2nc(Sc3ccc(Cl)cc3)sc2c1	11	0	2	24	-1	85*
O=C(CCCc1ccccc1)Nc1cccc(C(=O)O)c1	33*	·	-2	1	16	0
Cc1noc(C)c1S(=O)(=O)Nc1ccc2c(c1)C(=O)N([C@H](C)CO)C[C@@H](C)[C@H](CN(C)S(=O)(=O)c1cccs1)OCCCC[C@H](C)O2	-8	3	·	·	·	·
Cc1ccccc1C(=O)Nc1ccc(-c2nc3ccc(C(=O)c4ccccc4)cc3[nH]2)cc1	·	2	-8	31	0	84*
C[C@H](CO)N1C[C@H](C)[C@H](CN(C)CC2CCCCC2)Oc2ccc(NS(=O)(=O)c3ccccc3)cc2C1=O	·	2	·	·	·	·
Cc1cccc(C(=O)NC(=S)NNC(=O)COc2ccc(Cl)cc2)c1	5	0	9	62*	1	·
COc1ccc(-c2cn[nH]c2-c2ccc(OCc3ccccc3)cc2O)cc1	9	·	2	75*	-17	102*
FC(F)(F)c1cccc(NC(=S)Nc2ccc(Cl)c(Cl)c2)c1	5	0	-1	96*	9	42
O=C(Nc1cccc(S(=O)(=O)Nc2ccc(Cl)cc2)c1)c1cc2c(s1)CCCC2	5	·	-1	65*	-2	117*
CCOC(=O)/C=C/C(=O)Nc1cccc([N+](=O)[O-])c1	·	·	108*	4	98*	108*
CC1(C)CN(c2ccccc2)N(C(=O)c2ccc(C#N)cc2)C1=O	4	-4	-8	1	-10	91*
SMILES	FN deposit inh	PglD DTNB	Rtt109 HAT inh	SKKanGAS inh	PfHsp90 yeast 2	CSC inhib
CCC(=O)N(C)C[C@@H]1Oc2cc(C#Cc3ccccn3)ccc2S(=O)(=O)N([C@@H](C)CO)C[C@@H]1C	-10	1	·	·	·	·
O=C1c2cccc3c([N+](=O)[O-])ccc(c23)C(=O)N1c1ccccn1	1	3	-15	4	13	105*
CN(Cc1ccccc1)S(=O)(=O)c1ccc2[nH]c(=O)oc2c1	3	-3	-3	-2	-9	-6
COc1ccc(COc2cc(-c3cccc(OC)c3)nc3ccc(NC(=O)c4ccc(N(C)C)cc4)cc23)cc1	·	-5	-1	15	·	80*
Cc1[nH]c2ccccc2c1/C=N/Nc1ccc([N+](=O)[O-])cc1S(=O)(=O)Nc1ccc(Cl)cc1	0	4	-4	102*	-20	16
Cc1cc(C(=O)N/N=C/c2cc(Cl)cc([N+](=O)[O-])c2O)c2ccccc2n1	1	-11	15	114*	-5	45
CC1CCN(C(=O)CNC(=O)Cc2ccccc2)CC1	0	3	-5	-5	·	·
O=C(CCCCCNC(=O)c1ccccc1)N/N=C/c1ccc(O)cc1O	·	-8	7	-11	·	49
CO[C@H]1CN(C)C(=O)c2cc(NC(=O)Nc3ccc(Cl)cc3)ccc2OC[C@H](C)N(C(=O)Nc2c(C)noc2C)C[C@H]1C	-7	1	·	·	·	·
Cc1ccc2c(CN(C)Cc3ccc(Cl)cc3Cl)cc(=O)oc2c1	-1	-2	3	53*	-54	-3
C[C@@H]1CN([C@H](C)CO)C(=O)c2cc(NC(=O)Cn3cnnn3)ccc2O[C@@H]1CN(C)S(C)(=O)=O	·	0	·	·	·	·
Cc1ccc(S(=O)(=O)Nc2ccc3c(c2)CC(=O)N([C@H](C)CO)C[C@H](C)[C@@H](CN(C)S(=O)(=O)c2ccc(F)cc2)O3)cc1	·	2	·	·	·	·
CC1(C)CC(=O)C2=C(C1)OC1=C(C(=O)CC(C)(C)C1)C2c1cc([N+](=O)[O-])cc([N+](=O)[O-])c1O	-4	·	28	18	-12	-6
COc1cc(N/N=C(\C)c2ccc(O)c(C)c2)nc(-c2ccccc2)n1	·	·	-8	34	-12	110*
O=C(Cc1nc2ccccc2[nH]1)c1ccc(Cl)cc1	-3	0	-1	28	-14	22
CC(C)NC(=O)N(C)C[C@H]1OCCCC[C@H](C)Oc2ccc(NC(=O)Cc3ccccc3)cc2C(=O)N([C@H](C)CO)C[C@H]1C	·	-4	·	·	·	·
CC(=O)Nc1ccc(C(=O)N2CC(=O)NC(=O)C2)cc1	-10	-6	63*	-12	-4	6
C[C@@H]1CN([C@@H](C)CO)C(=O)c2cc(NS(=O)(=O)c3ccccc3)ccc2O[C@@H](C)CCCCO[C@@H]1CN(C)Cc1ccccc1	·	3	·	·	·	·
Cc1ccccc1NC(=O)c1ccc([N+](=O)[O-])o1	4	·	-6	8	13	24
